Activity calls are given as the source filed them. No cut-off for these calls is given here.
Columns and labels:
Assay type in all cases: functional, cell-based
[1] = system: C2C12; experiment: Induction of cell differentiation in mouse C2C12 cells assessed as myotube formation at 5 uM after 3 days
Outline: (§1)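 C2C12 myoblasts grown 2 days in growth medium to about 70% confluence, then differentiation induced by serum reduction in differentiation medium containing compound at 5 µM final (from 20 mM DMSO stock). Controls received equal DMSO. Incubation at 37 °C for 7 days, medium changed at days 3 and 5. Myotube morphology was photographed under the microscope at 3, 5 and 7 days. Duplicates, four controls.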

[2] = system: C2C12; experiment: Induction of cell differentiation in mouse C2C12 cells assessed as myotube formation at 5 uM after 5 days; outline: as §1
[3] = system: C2C12; experiment: Induction of cell differentiation in mouse C2C12 cells assessed as myotube formation at 5 uM after 7 days; outline: as §1
[4] = system: C2C12; experiment: Induction of cell differentiation in mouse C2C12 cells assessed as myotube formation at 5 uM; outline: as §1

Row | Compound | Activity [4] | other results
1 | c1ccc(CN(c2ccccc2)c2ncc(-c3cccs3)s2)cc1 | Active | Activity [1]: Active; Activity [2]: Active; Activity [3]: Active
2 | Cc1ccc(-c2cnc(N(Cc3ccccc3)c3ccccc3)s2)cc1 | inactive | –
3 | Cc1ccccc1-c1cnc(N(Cc2ccccc2)c2ccccc2)s1 | inactive | –
4 | CCOC(=O)c1ccc(-c2cnc(N(Cc3ccccc3)c3ccccc3)s2)cc1 | Active | –
5 | Fc1ncccc1-c1cnc(N(Cc2ccccc2)c2ccccc2)s1 | Active | –
6 | Fc1ccc(-c2cnc(N(Cc3ccccc3)c3ccccc3)s2)cc1 | Active | –
7 | O=[N+]([O-])c1cccc(-c2cnc(N(Cc3ccccc3)c3ccccc3)s2)c1 | Active | –
8 | c1ccc(CN(c2ccccc2)c2ncc(-c3ccccc3)s2)cc1 | Active | –
9 | O=[N+]([O-])c1ccc(-c2cnc(N(Cc3ccccc3)c3ccccc3)s2)cc1 | inactive | –

Reference: ChEMBL document CHEMBL1759898, “Synthesis of 5-arylated N-arylthiazole-2-amines as potential skeletal muscle cell differentiation promoters” (Bioorg Med Chem Lett, 2011)
